Test [1] addresses UL54 (Human cytomegalovirus, UniProt P08546). Description: DNA synthesis by UL54 alone, filter binding assay. Format: biochemical. An outline of the steps: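 Basal DNA synthesis by UL54 alone, without UL44, was measured by filter-binding assay across test compound concentrations. Signal is given relative to no compound, and error bars are standard errors of the mean.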
The target in test [2] is UL44−P54 interaction (Human cytomegalovirus, UniProt P16790). Description: FP assay of UL44−P54 interaction. Format: binding. As to conditions: IC50, inhibition of P54−UL44 interaction, incubation time 20 min or beyond. In outline:
(§1)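 Fluorescence polarization assays of each protein–peptide pair: UL44–P54 (GST-fused UL44ΔC290 with fluorescently labelled P54), UL42–P30 and PCNA–p21. Test compound was pre-incubated for set times, up to 60 min, before FP was read. Normalized mP relative to the no-inhibitor control was plotted against compound concentration. Error bars are standard errors of the mean.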

The target of test [3] is PCNA−P21 interaction (Homo sapiens, UniProt P12004). Description: FP assay of PCNA−P21 interaction. Format: binding. The conditions noted are these: incubation up to 60 min, not meaningfully changed. An outline of the steps:
as §1

The target of test [4] is UL54/UL44 DNA polymerase (Human cytomegalovirus, UniProt P16790). Description: Long-chain DNA synthesis by UL54−UL44. Format: biochemical. An outline of the steps: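 UL54 with UL44 was used to make long-chain DNA products, and their formation was followed across a dose series of test compound, with product lanes compared. Signal is expressed relative to the no-compound reaction, and error bars are standard errors of the mean.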

Test [5] deals with UL44 binding to full-length UL54 (Human cytomegalovirus, UniProt P16790). Description: UL54−UL44 interaction assay by biolayer interferometry. An outline of the steps: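 Biolayer interferometry measured UL44 binding to full-length UL54 in the presence of test compound. Signal is given relative to binding without compound, and error bars are standard errors of the mean.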
On the technique in general: BLI is a label-free optical method that tracks binding on a fibre tip over time.

Test [6] concerns the target UL42−P30 interaction (Human herpesvirus 1, UniProt P10226). Description: FP assay of UL42−P30 interaction. Format: binding, herpes simplex virus-1. In outline: as §1
In test [7] the target is UL44 K60A−P54 interaction (Human cytomegalovirus, UniProt P16790, K60A). Description: FP assay of mutant UL44 K60A−P54 interaction. Format: binding. As to conditions: read-out: inhibition of UL44 K60A−P54 interaction.

Chain of PCNA−P21 interaction (P12004 whole entry): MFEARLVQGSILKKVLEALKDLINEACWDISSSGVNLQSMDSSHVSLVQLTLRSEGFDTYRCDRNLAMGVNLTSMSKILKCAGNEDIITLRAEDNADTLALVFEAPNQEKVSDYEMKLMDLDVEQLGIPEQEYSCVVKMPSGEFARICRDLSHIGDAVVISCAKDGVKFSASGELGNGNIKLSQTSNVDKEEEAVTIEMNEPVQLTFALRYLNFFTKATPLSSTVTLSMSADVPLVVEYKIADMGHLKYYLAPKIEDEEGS

Usually IC50 stands for the concentration that gives 50% inhibition. The low end stands for inhibition by little substance, the high end for a need for much substance. Usually inhibition stands for the drop in the measured response relative to a control, in per cent. With `CSc1scc2c1C(=O)C(=CN(C)C)CC2` [SGM8], the IC50 in test [1] is above 100 µM; in test [2], 2 µM; in test [4], 3.2 µM; in test [5], 4.5 µM; in test [6], around 20 µM. For the same compound, the “inhibition of P21−PCNA interaction” value in test [3] was “very weak inhibition”. Moreover, the “change of inhibition of P30−UL42 interaction on longer incubation” value in test [6] (incubation time extended to 60 min) is listed as “only slightly increased”. Besides, the inhibition at 20 µM in test [7] was below 50%.

(Values after article PMC5480311 (ACS infectious diseases, 2016).)
